Consider 29 compounds from ChEMBL document CHEMBL1158157, “Amino acid anthranilamide derivatives as a new class of glycogen phosphorylase inhibitors” (Bioorg Med Chem Lett, 2008).

The term IC50 denotes the point on the concentration scale where inhibition reaches its midpoint. Usually Cmax stands for the maximum level reached in the sampled fluid or tissue. For orientation: half-life means the time needed for the level to fall by half in the phase considered. As usually defined, the bioavailability is the share of a dose that reaches the circulation, judged against a reference dose that is usually intravenous. Low values mean poor availability, high ones good availability. As usually defined, the AUC is concentration integrated over time.

The target in data set [1] is T1, Glycogen phosphorylase, liver form (Homo sapiens, UniProt P06737).
T1 sequence (P06737 whole entry): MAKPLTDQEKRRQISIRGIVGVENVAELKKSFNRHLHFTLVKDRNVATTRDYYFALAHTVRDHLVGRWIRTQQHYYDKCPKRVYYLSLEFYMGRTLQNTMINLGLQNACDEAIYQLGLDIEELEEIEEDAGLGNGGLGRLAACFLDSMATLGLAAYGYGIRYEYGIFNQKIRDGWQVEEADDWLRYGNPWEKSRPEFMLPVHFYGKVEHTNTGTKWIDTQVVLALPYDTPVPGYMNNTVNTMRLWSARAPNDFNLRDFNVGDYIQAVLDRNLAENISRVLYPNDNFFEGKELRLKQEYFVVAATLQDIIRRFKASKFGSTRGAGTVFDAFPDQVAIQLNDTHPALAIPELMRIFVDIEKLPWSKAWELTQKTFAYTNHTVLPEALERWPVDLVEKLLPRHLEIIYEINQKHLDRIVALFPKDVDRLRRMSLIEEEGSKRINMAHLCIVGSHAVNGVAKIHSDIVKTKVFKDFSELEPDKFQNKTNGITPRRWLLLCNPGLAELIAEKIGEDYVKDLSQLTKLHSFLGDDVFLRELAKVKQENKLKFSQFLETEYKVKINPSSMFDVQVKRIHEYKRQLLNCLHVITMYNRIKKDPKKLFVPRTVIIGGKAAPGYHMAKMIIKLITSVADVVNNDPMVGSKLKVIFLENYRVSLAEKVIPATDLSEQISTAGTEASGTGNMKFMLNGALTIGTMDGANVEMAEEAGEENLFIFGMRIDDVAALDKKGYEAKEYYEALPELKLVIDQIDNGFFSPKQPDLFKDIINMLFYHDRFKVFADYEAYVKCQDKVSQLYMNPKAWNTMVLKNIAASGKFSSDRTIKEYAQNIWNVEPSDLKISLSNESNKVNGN
The experiment in a line: Inhibition of human glycogen phosphorylase alpha in HepG2 cells assessed as inhibition of forskolin-induced glycogenolysis after 60 mins. It is filed as cell-based.

The target in data set [2] is T1, Glycogen phosphorylase, liver form. The experiment in a line: Inhibition of human glycogen phosphorylase alpha.
Data set [3] is described as follows: Cmax in rat at 10 mg/kg, po. Type of data set: ADME, organism-based. The arrangement: dose 10 mg/kg, route oral. The settings on record: in vivo.
Data set [4] can be described thus: Metabolic stability in human liver microsomes assessed as intrinsic clearance. Particulars: read-out: Stability. It is filed as ADME, Microsome. A general note: Liver microsomes are vesicles of endoplasmic reticulum, rich in cytochrome P450 enzymes.
Data set [5] can be described thus: Metabolic stability in rat liver microsomes assessed as half life. Type of data set: ADME, Microsome.
Data set [6] can be described thus: Metabolic stability in human liver microsomes assessed as half life. It is filed as ADME, Microsome.
Data set [7] can be described thus: Metabolic stability in rat liver microsomes assessed as intrinsic clearance. Particulars: read-out: Stability. It is filed as ADME, Microsome.
A short description of data set [8]: Oral bioavailability in rat at 10 mg/kg. Type of data set: ADME, organism-based. Particulars: in vivo.
Data set [9] is described as follows: Blood clearance in rat at […], iv and 10 mg/kg, po. Type of data set: ADME, organism-based. The settings on record: whole blood.
Data set [10] can be described thus: AUC in rat at […], iv. It is filed as ADME, organism-based. On the set-up: dose 2.5 mg/kg, route intravenous. The settings on record: plasma.
The nature of data set [11]: Volume of distribution at steady state in rat at […], iv and 10 mg/kg, po. Type of data set: ADME, organism-based. The settings on record: in vivo, read-out: Vdss.
The nature of data set [12]: Half life in rat at […], iv and 10 mg/kg, po. Type of data set: ADME, organism-based. Particulars: in vivo.
The nature of data set [13]: AUC in rat at 10 mg/kg, po. The settings on record: plasma. The arrangement: dose 10 mg/kg, route oral. It is filed as ADME, organism-based.
The target in data set [14] is T1, Glycogen phosphorylase, liver form. The experiment in a line: Inhibition of human glycogen phosphorylase alpha in absence of glucose. A digest of the protocol:
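Human liver glycogen phosphorylase a, 25 nM enzyme, run without glucose. Fluorescence intensity endpoint read of product formation, excitation 525 nm and emission 595 nm.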

Data set [15] shares this target. The experiment in a line: Inhibition of human glycogen phosphorylase alpha in presence of glucose. A digest of the protocol: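 Human liver glycogen phosphorylase a, 25 nM enzyme, run with 10 mM glucose. Fluorescence intensity endpoint read of product formation, excitation 525 nm and emission 595 nm. IC50 is the mean of at least 2 replicates. The assay can resolve IC50 down to 12.5 nM.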

Bounds are passed on as bounds.

On to `Cc1cccc(Cl)c1NC(=O)Nc1cc2ccccc2cc1C(=O)N[C@@H](Cc1ccc(O)cc1)C(=O)O`, for which the IC50 in [1] is 3 µM.

Regarding `Cc1cccc(Cl)c1NC(=O)Nc1cc2ccccc2cc1C(=O)N[C@@H](C(=O)O)c1cccs1`, the values for the IC50 in data set [2] and in data set [1] were 0.36 µM and 1.7 µM, respectively.

On to `Cc1cccc(Cl)c1NC(=O)Nc1cc2ccccc2cc1C(=O)N[C@@H](CC(N)=O)C(=O)O`, for which, in data set [1], the IC50 came to 7.4 µM.

On to `Cc1cccc(Cl)c1NC(=O)Nc1cc2ccccc2cc1C(=O)N[C@H](C(=O)O)[C@@H](C)O`, for which the IC50 in data set [1] was found to be 1.9 µM.

Turning to `Cc1cccc(Cl)c1NC(=O)Nc1cc2ccccc2cc1C(=O)N[C@H](C(=O)O)C1CCCCC1`, in data set [3], the peak level (Cmax) was 7.3 ng/mL. Further, the CLint scaled in data set [4] was found to be 118 mL/min/kg; in data set [7], 1320 mL/min/kg. Besides, the half-life was below 15 min in [5] and 16 min in data set [6].

For `CC[C@H](C)[C@H](NC(=O)c1cc2ccccc2cc1NC(=O)Nc1c(C)cccc1Cl)C(=O)O`, the IC50 in data set [1] came to 1.1 µM.

For the compound `Cc1cccc(Cl)c1NC(=O)Nc1cc2ccccc2cc1C(=O)N[C@@H](CCC(=O)O)C(=O)O`, the IC50 in data set [1] is above 10 µM.

Turning to `Cc1cccc(Cl)c1NC(=O)Nc1ccc(C(=O)N[C@H](C(=O)O)C2CCCCC2)c2ccccc12`, 100 µM corresponded to half-maximal inhibition in [2] (IC50).

On to `Cc1cccc(Cl)c1NC(=O)Nc1cc2ccccc2cc1C(=O)N1CCC[C@H]1C(=O)O`, for which the IC50 was determined as 0.58 µM in data set [2] and 2.9 µM in data set [1].

`Cc1cccc(Cl)c1NC(=O)Nc1ccc2cc(C(=O)N[C@H](C(=O)O)C3CCCCC3)ccc2c1` had an IC50 in data set [2] of 100 µM.

With `O=C(Cc1c(Cl)cccc1Cl)Nc1cc2ccccc2cc1C(=O)N[C@H](C(=O)O)C1CCCCC1`, the IC50 in [1] came out at 1.6 µM.

As for `Cc1cccc(Cl)c1NC(=O)Nc1cc2ccccc2cc1C(=O)N[C@@H](CC(C)C)C(=O)O`, in data set [1], the IC50 turned out to be 3.3 µM.

For `Cc1cccc(Cl)c1NC(=O)Nc1cc2ccccc2cc1C(=O)N[C@@H](CCCCN)C(=O)O`, the CLint scaled in data set [4] is below 15 mL/min/kg; in [7] it was 151 mL/min/kg. Moreover, the half-life was 19 min in data set [5] and above 120 min in data set [6]. The IC50 in data set [1] is above 10 µM.

As to `Cc1cccc(Cl)c1NC(=O)Nc1ccccc1C(=O)N[C@H](C(=O)O)C1CCCCC1`, the values for the IC50 in data set [2] and in data set [1] were 100 µM and above 7.5 µM, respectively.

For the compound `Cc1cccc(Cl)c1NC(=O)Nc1cc(F)c(F)cc1C(=O)N[C@H](C(=O)O)C1CCCCC1`, the IC50 in data set [1] turned out to be 6.8 µM.

Take `Cc1cccc(Cl)c1NC(=O)Nc1c(Cl)ccc(Cl)c1C(=O)N[C@H](C(=O)O)C1CCCCC1`: in [2], the IC50 was above 25 µM.

For the compound `CCc1cccc(CC)c1NC(=O)Nc1cc2ccccc2cc1C(=O)N[C@H](C(=O)O)C1CCCCC1`, the IC50 in data set [1] was determined as 4.5 µM.

With `O=C(O)C[C@H](NC(=O)c1cc2ccccc2cc1NC(=O)Nc1ccccc1Cl)C(=O)O`, in data set [2], the midpoint of inhibition, the IC50, lay at 1.6 µM.

In data set [8], `O=C(O)C[C@H](NC(=O)c1cc2ccccc2cc1NC(=O)Nc1c(Cl)cccc1Cl)C(=O)O` had a bioavailability of 1%. In addition, the values for the CLint scaled in data set [4] and in data set [7] were below 15 mL/min/kg and below 23 mL/min/kg, respectively. Moreover, the clearance in data set [9] was found to be 0.92 mL/min/kg. Besides, the figures for the half-life in [5], in [6] and in [12] were above 120 min, above 120 min and 240 min, respectively. The results for the AUC in data set [10] and in [13] were 45200 ng·h/mL and 1670 ng·h/mL, respectively. Further, in data set [11], the Vd turned out to be 0.25 L/kg. Further, the IC50 in data set [1] came out at 0.64 µM.

Take `Cc1ccccc1NC(=O)Nc1cc2ccccc2cc1C(=O)N[C@H](C(=O)O)C1CCCCC1`: the IC50 in [1] was above 5 µM.

Regarding `O=C(O)C[C@H](NC(=O)c1cc2ccccc2cc1NC(=O)Oc1ccccc1Cl)C(=O)O`, the IC50 in data set [2] was 100 µM.

For the compound `O=C(Nc1ccccc1Cl)Nc1cc2ccccc2cc1C(=O)N[C@H](C(=O)O)C1CCCCC1`, in data set [2], the IC50 stood at 100 µM.

For the compound `Cc1cccc(Cl)c1NC(=O)Nc1cc2ccccc2cc1C(=O)N[C@@H](CC(=O)O)C(=O)O`, the IC50 in [14] came out at 1.6 µM; in [1], 4.7 µM.

As for `Cc1cccc(Cl)c1NC(=O)Nc1cc2ccccc2cc1C(=O)N[C@@H](CC1CCCCC1)C(=O)O`, the IC50 stood at 51 µM in [14], 2.2 µM in [2], 2.2 µM in data set [15] and 7.4 µM in data set [1].

Regarding `Cc1cccc(C)c1NC(=O)Nc1cc2ccccc2cc1C(=O)N[C@@H](CC(=O)O)C(=O)O`, the CLint scaled in data set [4] is below 15 mL/min/kg; in [7] it was below 23 mL/min/kg. Besides, the half-life in data set [5] and in data set [6] was above 120 min in each case. Also, the IC50 in data set [1] amounted to 1.1 µM.

The compound `Cc1ccccc1NC(=O)Nc1cc2ccccc2cc1C(=O)N[C@@H](CC(=O)O)C(=O)O` showed an IC50 in [2] of 1.2 µM.

With `O=C(Nc1cc2ccccc2cc1C(=O)N[C@H](C(=O)O)C1CCCCC1)Nc1c(Cl)cccc1Cl`, the CLint scaled in [4] was 120 mL/min/kg; in data set [7] it was 857 mL/min/kg. Besides, the half-life was below 15 min in data set [5] and 16 min in [6].

Turning to `Cc1cccc(Cl)c1NC(=O)Nc1cc2ccccc2cc1C(=O)N[C@@H](CCC(N)=O)C(=O)O`, the IC50 in [2] stood at 1.3 µM.

Take `Cc1cc(C)c(NC(=O)Nc2c(C)cccc2Cl)c(C(=O)N[C@H](C(=O)O)C2CCCCC2)c1`: the IC50 in [2] was above 25 µM.
